We go through nine compounds from ChEMBL document CHEMBL2150955, “Design, synthesis and evaluation of N-(substituted benzothiazol-2-yl)amides as anticonvulsant and neuroprotective” (Eur J Med Chem, 2012).

The structures appear in SMILES notation. Activity calls are given as the source filed them. The rule behind the calls is not given here.

The subject of data set [1] is Mus musculus. Kind of data set: Anticonvulsant activity in ip mouse assessed as protection against subcutaneous pentylenetetrazol-induced seizures. It counts as functional. The method, boiled down: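 This is the Phase II quantitation in albino mice of either sex (25-30 g). […] TD50 came from the rotarod test, read 30 min after dosing. The protective index is TD50/ED50.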

Data set [2] has as its system Mus musculus. The experiment in a line: Anticonvulsant activity in ip dosed mouse assessed as compound concentration causing protection against maximal electroshock-induced seizures in half or more test animals after 4 hrs. Type of data set: functional. The following applies: read-out: MED. The method, boiled down:
(§1)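 Albino mice of either sex (25-30 g), housed under standard conditions with free access to pellet diet and water. Compounds given at 30, 100 and 300 mg/kg (n = 6). MES and scPTZ seizures were read at 0.5 h and 4 h. The value recorded is the minimum dose protecting half or more of the mice; 300 mg/kg is the maximum dose.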
In general terms: In the maximal electroshock model the usual endpoint is tonic extension of the hind limbs.

Data set [3] relates to Mus musculus. The experiment in a line: Neurotoxicity in ip dosed mouse assessed as minimal motor impairment after 0.5 hrs by rotarod test. It counts as toxicity, organism-based. The conditions noted are these: in vivo. The gist of the method:
(§2)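 Albino mice of either sex (25-30 g) received 30, 100 or 300 mg/kg (n = 6). Neurological deficit was assessed on the rotarod at 0.5 h and 4 h. The value recorded is the minimum dose producing neurotoxicity in half or more of the mice; 300 mg/kg is the maximum dose.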

Data set [4] relates to Mus musculus. The experiment in a line: CNS depressant activity in mouse assessed as immobility time at 100 mg/kg, ip measured 60 mins post dose by porsolt's swimming pool test. Type of data set: organism-based. The arrangement: dose 100 mg/kg, route intraperitoneal. The following applies: in vivo, 1 h. The method, boiled down:
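Behavioral depression was measured by Porsolt's swim test in albino mice of either sex. Immobility time (s) was recorded 24 h before as the control and again 60 min after treatment. Values are mean ± SEM of six mice, compared with Student's t test.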

Data set [5] concerns Mus musculus. Kind of data set: Neurotoxicity in ip dosed mouse assessed as minimal motor impairment after 4 hrs by rotarod test. It counts as toxicity, organism-based. The following applies: in vivo. The method, boiled down:
as §2
(In general: The rotarod test checks motor coordination on a turning rod.)

For data set [6], the system named is Mus musculus. Kind of data set: Anticonvulsant activity in mouse assessed as protection against subcutaneous pentylenetetrazol-induced seizures at 300 mg/kg, ip after 0.5 hrs. It counts as functional, organism-based. Details: dose 300 mg/kg. The gist of the method:
as §1

Data set [7] deals with Mus musculus. The experiment in a line: Anticonvulsant activity in ip dosed mouse assessed as compound concentration causing protection against maximal electroshock-induced seizures in half or more test animals after 0.5 hrs. It counts as functional. The following applies: read-out: MED. The method, boiled down: as §1
The test system of data set [8] is Mus musculus. The experiment in a line: Anticonvulsant activity in mouse assessed as protection against subcutaneous pentylenetetrazol-induced seizures at 300 mg/kg, ip after 4 hrs. The arrangement: dose 300 mg/kg. It counts as functional, organism-based. The gist of the method:
as §1

In data set [9] the test system is Mus musculus. The experiment in a line: Anticonvulsant activity in mouse assessed as protection against maximal electroshock-induced seizures at 300 mg/kg, ip after 0.5 hrs. Details: dose 300 mg/kg. Type of data set: functional, organism-based. The method, boiled down: as §1
Data set [10] relates to Mus musculus. The experiment in a line: Neurotoxicity in mouse assessed as minimal motor impairment at 300 mg/kg, ip after 4 hrs by rotarod test. The following applies: in vivo. The arrangement: dose 300 mg/kg, route intraperitoneal. It counts as toxicity, organism-based. The method, boiled down: as §2
Data set [11] relates to Mus musculus. Kind of data set: Neurotoxicity in mouse assessed as minimal motor impairment at 300 mg/kg, ip after 0.5 hrs by rotarod test. It counts as toxicity, organism-based. The arrangement: dose 300 mg/kg, route intraperitoneal. The conditions noted are these: in vivo. The gist of the method: as §2
For data set [12], the system named is Mus musculus. The experiment in a line: Anticonvulsant activity in ip dosed mouse assessed as compound concentration causing protection against subcutaneous pentylenetetrazol-induced seizures in half or more test animals after 4 hrs. The following applies: read-out: MED. Type of data set: functional. The method, boiled down: as §1
The subject of data set [13] is Mus musculus. The experiment in a line: Anticonvulsant activity in ip dosed mouse assessed as compound concentration causing protection against subcutaneous pentylenetetrazol-induced seizures in half or more test animals after 0.5 hrs. Type of data set: functional. The following applies: read-out: MED. The method, boiled down: as §1
The subject of data set [14] is Mus musculus. Kind of data set: Anticonvulsant activity in mouse assessed as protection against maximal electroshock-induced seizures at 300 mg/kg, ip after 4 hrs. Type of data set: functional, organism-based. The arrangement: dose 300 mg/kg. The method, boiled down: as §1
The test system of data set [15] is Mus musculus. The experiment in a line: Anticonvulsant activity in ip dosed mouse assessed as protection against maximal electroshock-induced seizures. It counts as functional.
Data set [16] concerns Mus musculus. The experiment in a line: Hepatotoxicity in mouse assessed as effect on total protein level at 30 mg/kg/day, po dosed for 2 weeks relative to control. It counts as toxicity, organism-based. The arrangement: route oral. The conditions noted are these: in vivo, 336 h. The method, boiled down:
(§3)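 Serum SGOT, SGPT, alkaline phosphatase, total albumin and total protein were measured in treated mice against controls (n = 6). Data were analysed by ANOVA followed by Student's t test.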

Data set [17] relates to Mus musculus. The experiment in a line: Hepatotoxicity in mouse assessed as effect on SGOT level at 30 mg/kg, po after 2 weeks relative to control. It counts as toxicity, organism-based. The arrangement: dose 30 mg/kg, route oral. The conditions noted are these: in vivo, 336 h. The method, boiled down:
as §3

In data set [18] the test system is Mus musculus. The experiment in a line: Neuroprotective activity in acrylamide-intoxicated mouse assessed as reduction in brain malonaldehyde level at 50 mg/kg, ip dosed 3 days/week for 3 weeks administered 10 mins before acrylamide challenge by TBARS detection assay. It counts as functional, organism-based. The arrangement: dose 50 mg/kg. The method, boiled down: (§4)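 Mice were given acrylamide to induce brain degeneration, with compound administered 10 min before the acrylamide. Brain MDA (lipid peroxidation) and LDH activity were measured against controls. Values are mean ± SEM of six animals, compared with Student's t test.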

The subject of data set [19] is Mus musculus. Kind of data set: Neuroprotective activity in acrylamide-intoxicated mouse assessed as reduction in brain LDH level at 50 mg/kg, ip dosed 3 days/week for 3 weeks administered 10 mins before acrylamide challenge by spectrophotometry. It counts as functional, organism-based. Details: dose 50 mg/kg. The method, boiled down:
as §4

The test system of data set [20] is Mus musculus. Kind of data set: Hepatotoxicity in mouse assessed as effect on alkaline phosphatase level at 30 mg/kg/day, po dosed for 2 weeks relative to control. Type of data set: toxicity, organism-based. The arrangement: route oral. The following applies: in vivo, 336 h. The method, boiled down:
as §3

Data set [21] concerns Mus musculus. Kind of data set: Hepatotoxicity in mouse assessed as effect on total albumin level at 30 mg/kg/day, po dosed for 2 weeks relative to control. It counts as toxicity, organism-based. Details: route oral. The following applies: in vivo, 336 h. The method, boiled down:
as §3

The subject of data set [22] is Mus musculus. Kind of data set: Hepatotoxicity in mouse assessed as effect on SGPT level at 30 mg/kg/day, po dosed for 2 weeks relative to control. The conditions noted are these: in vivo, 336 h. Type of data set: toxicity, organism-based. Details: route oral. The gist of the method: as §3

Consider `CCCC(CCC)C(=O)[O-].[Na+]` [VALPROATE SODIUM], for which the ED50 in the data set with Mus musculus [1] came to 149 mg/kg.
Turning to `O=C(Nc1nc2cc(Cl)c(F)cc2s1)c1ccccc1C(=O)c1ccccc1`, the minimal effective dose with Mus musculus [2] and in the data set with Mus musculus [7] was 300 mg/kg each time. Further, the MTC in the data set on Mus musculus [3] and in the data set on Mus musculus [5] was 300 mg/kg each time. In addition, the Time in the data set with Mus musculus [4] is 158.1 s. The outcome in the data set with Mus musculus [6] and in the data set on Mus musculus [8] was inactive.
For `O=C(Nc1nc2ccc(Cl)cc2s1)c1ccccc1C(=O)c1ccccc1`, the minimal effective dose with Mus musculus [2] was found to be 100 mg/kg; in the data set with Mus musculus [12], 300 mg/kg. Also, the outcome with Mus musculus [9] and with Mus musculus [6] was inactive. The Activity result in the data set on Mus musculus [10] and in the data set on Mus musculus [11] was “Non-toxic” each time. In addition, in the data set on Mus musculus [4], the Time is reported as 157 s.
Regarding `O=C(CCC(=O)c1ccccc1)Nc1nc2ccc(Br)cc2s1`, in the data set on Mus musculus [2], the minimal effective dose came out at 300 mg/kg. The result with Mus musculus [9], in the data set with Mus musculus [6] and with Mus musculus [8] was inactive. In the data set on Mus musculus [11], the Activity result is on record as “Non-toxic”. Moreover, the Time in the data set with Mus musculus [4] stood at 162 s. For the same compound, in the data set on Mus musculus [5], the MTC turned out to be 300 mg/kg.
In the case of `Cc1ccc2nc(NC(=O)c3ccccc3C(=O)c3ccccc3)sc2c1`, the Activity result with Mus musculus [10] and in the data set on Mus musculus [11] was “Non-toxic” throughout. Also, the Time in the data set with Mus musculus [4] came to 180 s. Besides, the minimal effective dose in the data set with Mus musculus [13] and in the data set on Mus musculus [7] was 300 mg/kg throughout. Besides, the outcome in the data set with Mus musculus [8] and in the data set on Mus musculus [14] was inactive.
Consider `CC(=O)c1ccc2nc(NC(=O)CCC(=O)c3ccccc3)sc2c1`, for which the minimal effective dose with Mus musculus [2] was determined as 100 mg/kg; with Mus musculus [12], 300 mg/kg. Moreover, the outcome in the data set with Mus musculus [9] and in the data set with Mus musculus [6] was inactive. In addition, the Activity entry in the data set on Mus musculus [10] and in the data set with Mus musculus [11] was “Non-toxic” throughout. In addition, in the data set with Mus musculus [4], the Time is listed as 168.3 s.
As for `CC(=O)c1ccc2nc(NC(=O)c3ccccc3C(=O)c3ccccc3)sc2c1`, the minimal effective dose in the data set on Mus musculus [2] and in the data set with Mus musculus [12] was 300 mg/kg throughout. For the same compound, the outcome in the data set on Mus musculus [9] and in the data set on Mus musculus [6] was inactive. Besides, the Activity entry with Mus musculus [10] and with Mus musculus [11] was “Non-toxic” each time. The Time in the data set with Mus musculus [4] was 172.3 s.
For `NC(=O)N1c2ccccc2C=Cc2ccccc21` [CARBAMAZEPINE], the minimal effective dose stood at 100 mg/kg in the data set with Mus musculus [2], 100 mg/kg with Mus musculus [13], 300 mg/kg with Mus musculus [12] and 30 mg/kg in the data set with Mus musculus [7]. Further, the ED50 in the data set with Mus musculus [1] is greater than 100 mg/kg; with Mus musculus [15], 8.8 mg/kg. Further, the MTC in the data set on Mus musculus [3] was determined as 100 mg/kg; in the data set with Mus musculus [5] it was 300 mg/kg. In addition, the Time in the data set on Mus musculus [4] was found to be 179.5 s.
Take `Cc1ccc2nc(NC(=O)CCC(=O)c3ccccc3)sc2c1`: the minimal effective dose in the data set on Mus musculus [2] was 100 mg/kg; with Mus musculus [13] it was 300 mg/kg; in the data set with Mus musculus [12], 300 mg/kg; in the data set with Mus musculus [7], 100 mg/kg. Besides, the Activity entry in the data set with Mus musculus [10] was “Non-toxic”; with Mus musculus [11], “Non-toxic”; with Mus musculus [16], “Toxic”; in the data set on Mus musculus [17], “Non-toxic”; in the data set on Mus musculus [20], “Non-toxic”; in the data set with Mus musculus [21], “Non-toxic”. For the same compound, in the data set with Mus musculus [22], the Activity entry is listed as “Non-toxic”. Further, the Time with Mus musculus [4] came out at 130 s. Besides, the outcome with Mus musculus [18] and in the data set on Mus musculus [19] was Active.

What is called ED50 is the dose that gives a 50% effect, or the effect in half of the subjects.
